Assays:
Type in all cases: functional
[1] = Growth inhibition of human LOXIMVI cells assessed as cell growth at 10^-6 M incubated for 48 hrs by sulforhodamine B assay; conditions: LOX IMVI, read-out: Activity
NCI-H322M [2] = experiment: Growth inhibition of human NCI-H322M cells assessed as cell growth at 10^-5 M incubated for 48 hrs by sulforhodamine B assay; conditions: read-out: Activity
NCI-H226 = experiment: Growth inhibition of human NCI-H226 cells assessed as cell growth at 10^-8 M incubated for 48 hrs by sulforhodamine B assay; conditions: NCI-H226, 48 h, read-out: Activity
NCI-H322M [3] = experiment: Growth inhibition of human NCI-H322M cells assessed as cell growth at 10^-8 M incubated for 48 hrs by sulforhodamine B assay; conditions: read-out: Activity
[4] = Growth inhibition of human SF268 cells assessed as cell growth at 10 uM incubated for 48 hrs by sulforhodamine B assay; conditions: SF-268, 48 h, read-out: Activity
[5] = Growth inhibition of human Caki1 cells assessed as cell growth at 10^-4 M incubated for 48 hrs by sulforhodamine B assay; conditions: CAKI-1, 48 h, read-out: Activity
In short: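 Cells seeded at 5,000–40,000/well according to doubling time and preincubated 24 h at 37 °C, 5% CO2. Time-zero plates were TCA-fixed. DMSO concentrate was diluted in medium with 50 µg/ml gentamicin to give five concentrations (10-fold or ½ log steps), then exposed 48 h. Cells were TCA-fixed, stained with 0.4% SRB and read at 515 nm. Percent growth was taken against time-zero and control; GI50, TGI and LC50 derived.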

MCF7 = experiment: Growth inhibition of human MCF7 cells assessed as cell growth at 10^-6 M incubated for 48 hrs by sulforhodamine B assay; conditions: MCF7, 48 h, read-out: Activity
CCRF-CEM = experiment: Growth inhibition of human CCRF-CEM cells assessed as cell growth at 10^-7 M incubated for 48 hrs by sulforhodamine B assay; conditions: read-out: Activity
In short: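 Leukemia line in the five-dose format: five concentrations from 10-fold or ½-log serial dilutions. Plated at 5,000–40,000 cells per well, preincubated 24 h, then compound added for 48 h at 37 °C, 5% CO₂. Sulforhodamine B absorbance read at 515 nm. Growth is computed against time-zero (Tz) and control (C) readings; GI₅₀ is where [(Ti−Tz)/(C−Tz)]×100 = 50.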

SK-MEL-2 = experiment: Growth inhibition of human SK-MEL-2 cells assessed as cell growth at 10^-7 M incubated for 48 hrs by sulforhodamine B assay; conditions: SK-MEL-2, 48 h, read-out: Activity
SN12C = experiment: Growth inhibition of human SN12C cells incubated for 48 hrs by sulforhodamine B assay
In short: (§1)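 Cells were plated at 5,000–40,000 per well according to doubling time and preincubated 24 h at 37 °C in 5% CO2; time-zero plates were then TCA-fixed. Five concentrations (10-fold or ½-log dilutions, DMSO stock) were incubated 48 h. Cells were TCA-fixed, stained with 0.4% SRB and read at 515 nm. GI50 was taken where [(Ti−Tz)/(C−Tz)]×100 = 50.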

A549 = experiment: Growth inhibition of human A549/ATCC cells incubated for 48 hrs by sulforhodamine B assay; conditions: A549, 48 h
In short: (§2)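 Five-dose assay: five concentrations from 10-fold or ½-log serial dilutions. Cells are plated at 5,000–40,000 per well according to doubling time, grown 24 h, then exposed 48 h at 37 °C, 5% CO₂. Fixed with cold 50% TCA (final addition) for 60 min at 4 °C and stained with 0.4% SRB in 1% acetic acid. Bound dye is solubilized in 10 mM Tris base and read at 515 nm. GI₅₀ is where [(Ti−Tz)/(C−Tz)]×100 = 50, with a time-zero plate as Tz.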

[6] = Growth inhibition of human SNB75 cells assessed as cell growth at 10^-6 M incubated for 48 hrs by sulforhodamine B assay; conditions: SNB-75, 48 h, read-out: Activity
NCI/ADR-RES = experiment: Growth inhibition of human NCI/ADR-RES cells assessed as cell growth at 10 uM incubated for 48 hrs by sulforhodamine B assay; conditions: read-out: Activity
Malme-3M = experiment: Growth inhibition of human MALME-3M cells assessed as cell growth at 10^-6 M incubated for 48 hrs by sulforhodamine B assay; conditions: read-out: Activity
[7] = Growth inhibition of human OVCAR3 cells assessed as cell growth at 10^-8 M incubated for 48 hrs by sulforhodamine B assay; conditions: OVCAR-3, 48 h, read-out: Activity
[8] = Growth inhibition of human OVCAR3 cells assessed as cell growth at 10^-6 M incubated for 48 hrs by sulforhodamine B assay; conditions: OVCAR-3, 48 h, read-out: Activity
[9] = Growth inhibition of human PC3 cells assessed as cell growth at 10^-6 M incubated for 48 hrs by sulforhodamine B assay; conditions: PC-3, 48 h, read-out: Activity
M14 = experiment: Growth inhibition of human M14 cells assessed as cell growth at 10^-6 M incubated for 48 hrs by sulforhodamine B assay; conditions: M14, 48 h, read-out: Activity
NCI-H23 = experiment: Growth inhibition of human NCI-H23 cells incubated for 48 hrs by sulforhodamine B assay; conditions: NCI-H23, 48 h; in short: as §1
[10] = Growth inhibition of human RXF393 cells incubated for 48 hrs by sulforhodamine B assay; conditions: RXF 393, 48 h; in short: as §1
ACHN = experiment: Growth inhibition of human ACHN cells assessed as cell growth at 10^-4 M incubated for 48 hrs by sulforhodamine B assay; conditions: read-out: Activity; in short: as §2
HT-29 [11] = experiment: Growth inhibition of human HT-29 cells assessed as cell growth at 10^-5 M incubated for 48 hrs by sulforhodamine B assay; conditions: HT-29, 48 h, read-out: Activity
HT-29 [12] = experiment: Growth inhibition of human HT-29 cells assessed as cell growth at 10^-6 M incubated for 48 hrs by sulforhodamine B assay; conditions: HT-29, 48 h, read-out: Activity
[13] = read-out: pLC50 (the source's name) (converted)
[14] = read-out: LC50 (the source's name)

**Q.** Which results are given for `c1ccc(-c2nc(Nc3ccc(-c4nc5ccccc5[nH]4)cc3)nc(N3CCOCC3)n2)cc1`?
**A.** growth at 1 µM [1]: 29%; growth at 10 µM (NCI-H322M [2]): -79%; growth at 0.01 µM (NCI-H226): 107%; growth at 0.01 µM (NCI-H322M [3]): 95%; growth at 10 µM [4]: -43.4%; growth at 100 µM [5]: -100%; growth at 1 µM (MCF7): 47%; growth at 0.1 µM (CCRF-CEM): 99%; growth at 0.1 µM (SK-MEL-2): 101%; LC50 (50% lethal concentration) (SN12C): 8.47 µM; GI50 (SN12C; read-out: GI50): 1.74 µM; TGI (SN12C; read-out: TGI): 3.83 µM; GI50 (SN12C; read-out: pGI50 (converted)): 1.74 µM; CC50 (SN12C; [13]): 8.51 µM; TGI (SN12C; read-out: pTGI (converted)): 3.8 µM; GI50 (A549; read-out: GI50): 1.95 µM; CC50 (A549; [14]): 8.25 µM; TGI (A549; read-out: TGI): 4.01 µM; GI50 (A549; read-out: pGI50 (converted)): 1.95 µM; CC50 (A549; [13]): 8.32 µM; TGI (A549; read-out: pTGI (converted)): 3.98 µM; growth at 1 µM [6]: 88%; growth at 10 µM (NCI/ADR-RES): -60.8%; growth at 1 µM (Malme-3M): 103%; growth at 0.01 µM [7]: 105%; growth at 1 µM [8]: 81%; growth at 1 µM [9]: 92%; growth at 1 µM (M14): 69%; GI50 (NCI-H23; read-out: GI50): 2.07 µM; CC50 (NCI-H23; [14]): 68.7 µM; TGI (NCI-H23; read-out: TGI): 4.78 µM; GI50 (NCI-H23; read-out: pGI50 (converted)): 2.09 µM; CC50 (NCI-H23; [13]): 69.2 µM; TGI (NCI-H23; read-out: pTGI (converted)): 4.79 µM; GI50 ([10]; read-out: GI50): 0.501 µM; CC50 [10, 14]: 7.24 µM; TGI ([10]; read-out: TGI): 2.12 µM; GI50 ([10]; read-out: pGI50 (converted)): 0.501 µM; CC50 [10, 13]: 7.24 µM; TGI ([10]; read-out: pTGI (converted)): 2.14 µM; growth at 100 µM (ACHN): -70%; growth at 10 µM (HT-29 [11]): -70%; growth at 1 µM (HT-29 [12]): 36%

Source: ChEMBL document CHEMBL3808334, “Synthesis and in vitro evaluation of novel triazine analogues as anticancer agents and their interaction studies with bovine serum albumin” (Eur J Med Chem, 2016)
